Results from ChEMBL document CHEMBL4138069, “Design, synthesis, molecular-docking and antimycobacterial evaluation of some novel 1,2,3-triazolyl xanthenones” (Medchemcomm, 2017).
In brackets after ≈: the same amount, converted by molar mass.

Tests used:
[1] = tested on: Mycobacterium tuberculosis; assay: Antimycobacterial activity against Mycobacterium tuberculosis H37Rv ATCC 27294 assessed as inhibition of bacterial growth incubated for 28 days; format: functional; details: H37Rv ATCC 27294, 672 h
Method in brief: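 Agar dilution in Middlebrook 7H11 with OADC, two-fold dilutions at final 50 to 0.78 μg mL–1. Inoculum from fresh 7H11 slants, adjusted to 1 mg mL–1 wet weight in 0.05% Tween 80 saline, diluted 10–2 to about 10^7 cfu mL–1; 5 μL spotted per tube. Incubated at 37 °C. MIC = lowest concentration giving complete growth inhibition, read at 28 days, in triplicate.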

Staphylococcus aureus = assay: Antibacterial activity against Staphylococcus aureus MTCC 96 by agar dilution method; format: functional
Method in brief: (§1)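 Minimum inhibitory concentration measured by agar dilution against three Gram-positive and three Gram-negative MTCC strains; read out as MIC.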

Bacillus subtilis = assay: Antibacterial activity against Bacillus subtilis MTCC 121 by agar dilution method; format: functional; method in brief: as §1
Bacillus cereus = assay: Antibacterial activity against Bacillus cereus MTCC 430 by agar dilution method; format: functional; method in brief: as §1
Escherichia coli = assay: Antibacterial activity against Escherichia coli MTCC 1652 by agar dilution method; format: functional; method in brief: as §1
Pseudomonas aeruginosa = assay: Antibacterial activity against Pseudomonas aeruginosa MTCC 741 by agar dilution method; format: functional; method in brief: as §1
Klebsiella aerogenes = assay: Antibacterial activity against Enterobacter aerogenes MTCC 111 by agar dilution method; format: functional; method in brief: as §1
Aspergillus niger = assay: Antifungal activity against Aspergillus niger MTCC 282; format: functional
Method in brief: (§2)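 Antifungal read-out was MIC in μg mL–1, with fluconazole as the reference drug.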

Candida albicans = assay: Antifungal activity against Candida albicans MTCC 9062; format: functional; method in brief: as §2
[2] = Lipophilicity, log P of the compound; format: physicochemical; details: octanol/water
Method in brief: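 Value is a calculated log P (clog P), computed rather than measured experimentally.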

[3] = Cytotoxicity in HEK cells assessed as inhibition of cell growth at 50 ug/ml incubated for 72 hrs by MTT assay; format: cell-based; details: human, read-out: GI
Method in brief: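 HEK cells were exposed to compound at 50 μg mL–1 for 72 h. Viability was taken from cellular conversion of MTT to formazan, using a non-radioactive cell proliferation kit.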

SMILES | MIC [1] | MIC (Staphylococcus aureus) | MIC (Bacillus subtilis) | MIC (Bacillus cereus) | MIC (Escherichia coli) | MIC (Pseudomonas aeruginosa) | MIC (Klebsiella aerogenes) | MIC (Aspergillus niger) | MIC (Candida albicans) | logP [2] | inhibition at 72 h, 50 ug/ml [3]
O=Cc1cn(-c2ccccc2)nn1 | 25 µg/mL (≈ 144 µM) |  |  |  |  |  |  |  |  |  | 
O=Cc1cn(-c2ccc(Cl)cc2)nn1 | 6.25 µg/mL (≈ 30.1 µM) |  |  |  |  |  |  |  |  |  | 
O=Cc1cn(-c2ccccc2Cl)nn1 | 25 µg/mL (≈ 120 µM) |  |  |  |  |  |  |  |  |  | 
O=Cc1cn(-c2ccc([N+](=O)[O-])cc2)nn1 | > 25 µg/mL |  |  |  |  |  |  |  |  |  | 
COc1ccc(-n2cc(C=O)nn2)cc1 | 12.5 µg/mL (≈ 61.5 µM) |  |  |  |  |  |  |  |  |  | 
COc1ccccc1-n1cc(C=O)nn1 | > 25 µg/mL |  |  |  |  |  |  |  |  |  | 
COc1ccc(-n2cc(C3C4=C(CCCC4=O)Oc4ccc5ccccc5c43)nn2)cc1 (configuration not stated) | 6.25 µg/mL (≈ 14.8 µM) | 3.12 µg/mL (≈ 7.37 µM) | 12.5 µg/mL (≈ 29.5 µM) | 3.12 µg/mL (≈ 7.37 µM) | 3.12 µg/mL (≈ 7.37 µM) | 6.25 µg/mL (≈ 14.8 µM) | 6.25 µg/mL (≈ 14.8 µM) | 3.12 µg/mL (≈ 7.37 µM) | 3.12 µg/mL (≈ 7.37 µM) | 3.73 | 22.2%
O=C1CCCC2=C1C(c1cn(-c3ccc([N+](=O)[O-])cc3)nn1)c1c(ccc3ccccc13)O2 (configuration not stated) | > 25 µg/mL | > 100 µg/mL | > 100 µg/mL | > 100 µg/mL | 50 µg/mL (≈ 114 µM) | 50 µg/mL (≈ 114 µM) | > 100 µg/mL | > 100 µg/mL | > 100 µg/mL |  | 
O=C1CCCC2=C1C(c1cn(-c3ccccc3)nn1)c1c(ccc3ccccc13)O2 (configuration not stated) | 12.5 µg/mL (≈ 31.8 µM) | 3.12 µg/mL (≈ 7.93 µM) | 3.12 µg/mL (≈ 7.93 µM) | 3.12 µg/mL (≈ 7.93 µM) | 3.12 µg/mL (≈ 7.93 µM) | 3.12 µg/mL (≈ 7.93 µM) | 3.12 µg/mL (≈ 7.93 µM) | 3.12 µg/mL (≈ 7.93 µM) | 3.12 µg/mL (≈ 7.93 µM) | 3.85 | 
CC1(C)CC(=O)C2=C(C1)Oc1ccc3ccccc3c1C2c1cn(-c2ccc(Cl)cc2)nn1 (configuration not stated) | 3.12 µg/mL (≈ 6.85 µM) | 12.5 µg/mL (≈ 27.4 µM) | 12.5 µg/mL (≈ 27.4 µM) | 12.5 µg/mL (≈ 27.4 µM) | 12.5 µg/mL (≈ 27.4 µM) | 12.5 µg/mL (≈ 27.4 µM) | 12.5 µg/mL (≈ 27.4 µM) | 12.5 µg/mL (≈ 27.4 µM) | 12.5 µg/mL (≈ 27.4 µM) | 5.21 | 18.1%
CC1(C)CC(=O)C2=C(C1)Oc1ccc3ccccc3c1C2c1cn(-c2ccc([N+](=O)[O-])cc2)nn1 (configuration not stated) | > 25 µg/mL | 12.5 µg/mL (≈ 26.8 µM) | 6.25 µg/mL (≈ 13.4 µM) | 6.25 µg/mL (≈ 13.4 µM) | 3.12 µg/mL (≈ 6.69 µM) | 12.5 µg/mL (≈ 26.8 µM) | 3.12 µg/mL (≈ 6.69 µM) | 6.25 µg/mL (≈ 13.4 µM) | 3.12 µg/mL (≈ 6.69 µM) |  | 
O=Cc1cn(-c2ccc(O)cc2)nn1 | > 25 µg/mL |  |  |  |  |  |  |  |  |  | 
CC1(C)CC(=O)C2=C(C1)Oc1ccc3ccccc3c1C2c1cn(-c2ccccc2)nn1 (configuration not stated) | 12.5 µg/mL (≈ 29.7 µM) | 6.25 µg/mL (≈ 14.8 µM) | 25 µg/mL (≈ 59.3 µM) | 12.5 µg/mL (≈ 29.7 µM) | 12.5 µg/mL (≈ 29.7 µM) | 25 µg/mL (≈ 59.3 µM) | 6.25 µg/mL (≈ 14.8 µM) | 6.25 µg/mL (≈ 14.8 µM) | 25 µg/mL (≈ 59.3 µM) | 4.65 | 
COc1ccccc1-n1cc(C2C3=C(CCCC3=O)Oc3ccc4ccccc4c32)nn1 (configuration not stated) | 25 µg/mL (≈ 59 µM) | 6.25 µg/mL (≈ 14.8 µM) | 12.5 µg/mL (≈ 29.5 µM) | 25 µg/mL (≈ 59 µM) | 12.5 µg/mL (≈ 29.5 µM) | 6.25 µg/mL (≈ 14.8 µM) | 6.25 µg/mL (≈ 14.8 µM) | 12.5 µg/mL (≈ 29.5 µM) | 6.25 µg/mL (≈ 14.8 µM) | 3.73 | 
CC1(C)CC(=O)C2=C(C1)Oc1ccc3ccccc3c1C2c1cn(-c2ccc(O)cc2)nn1 (configuration not stated) | > 25 µg/mL | 6.25 µg/mL (≈ 14.3 µM) | 6.25 µg/mL (≈ 14.3 µM) | 12.5 µg/mL (≈ 28.6 µM) | 3.12 µg/mL (≈ 7.13 µM) | 6.25 µg/mL (≈ 14.3 µM) | 6.25 µg/mL (≈ 14.3 µM) | 12.5 µg/mL (≈ 28.6 µM) | 3.12 µg/mL (≈ 7.13 µM) | 4.26 | 
O=C1CCCC2=C1C(c1cn(-c3cccc(C(F)(F)F)c3)nn1)c1c(ccc3ccccc13)O2 (configuration not stated) | > 25 µg/mL | 6.25 µg/mL (≈ 13.5 µM) | 12.5 µg/mL (≈ 27.1 µM) | 25 µg/mL (≈ 54.2 µM) | 12.5 µg/mL (≈ 27.1 µM) | 6.5 µg/mL (≈ 14.1 µM) | 12.5 µg/mL (≈ 27.1 µM) | 50 µg/mL (≈ 108 µM) | 50 µg/mL (≈ 108 µM) | 4.77 | 
O=C1CCCC2=C1C(c1cn(-c3ccccc3Cl)nn1)c1c(ccc3ccccc13)O2 (configuration not stated) | 25 µg/mL (≈ 58.4 µM) | > 100 µg/mL | > 100 µg/mL | > 100 µg/mL | 12.5 µg/mL (≈ 29.2 µM) | 50 µg/mL (≈ 117 µM) | 50 µg/mL (≈ 117 µM) | 12.5 µg/mL (≈ 29.2 µM) | > 100 µg/mL | 4.41 | 
O=C1CCCC2=C1C(c1cn(-c3ccc(O)cc3)nn1)c1c(ccc3ccccc13)O2 (configuration not stated) | > 25 µg/mL | > 100 µg/mL | > 100 µg/mL | > 100 µg/mL | > 100 µg/mL | > 100 µg/mL | > 100 µg/mL | > 100 µg/mL | > 100 µg/mL | 3.46 | 
COc1ccccc1-n1cc(C2C3=C(CC(C)(C)CC3=O)Oc3ccc4ccccc4c32)nn1 (configuration not stated) | 12.5 µg/mL (≈ 27.7 µM) | > 100 µg/mL | > 100 µg/mL | 50 µg/mL (≈ 111 µM) | 25 µg/mL (≈ 55.4 µM) | > 100 µg/mL | > 100 µg/mL | > 100 µg/mL | 25 µg/mL (≈ 55.4 µM) | 4.53 | 
O=Cc1cn(-c2cccc(C(F)(F)F)c2)nn1 | > 25 µg/mL |  |  |  |  |  |  |  |  |  | 
CC1(C)CC(=O)C2=C(C1)Oc1ccc3ccccc3c1C2c1cn(-c2ccccc2Cl)nn1 (configuration not stated) | 25 µg/mL (≈ 54.8 µM) | 3.12 µg/mL (≈ 6.84 µM) | 6.25 µg/mL (≈ 13.7 µM) | 3.12 µg/mL (≈ 6.84 µM) | 3.12 µg/mL (≈ 6.84 µM) | 6.25 µg/mL (≈ 13.7 µM) | 12.5 µg/mL (≈ 27.4 µM) | 3.12 µg/mL (≈ 6.84 µM) | 3.12 µg/mL (≈ 6.84 µM) | 5.21 | 
CC1(C)CC(=O)C2=C(C1)Oc1ccc3ccccc3c1C2c1cn(-c2cccc(C(F)(F)F)c2)nn1 (configuration not stated) | > 25 µg/mL | 25 µg/mL (≈ 51.1 µM) | 50 µg/mL (≈ 102 µM) | 12.5 µg/mL (≈ 25.5 µM) | 100 µg/mL (≈ 204 µM) | 25 µg/mL (≈ 51.1 µM) | 25 µg/mL (≈ 51.1 µM) | 12.5 µg/mL (≈ 25.5 µM) | 100 µg/mL (≈ 204 µM) | 5.57 | 
O=C1CCCC2=C1C(c1cn(-c3ccc(Cl)cc3)nn1)c1c(ccc3ccccc13)O2 (configuration not stated) | 3.12 µg/mL (≈ 7.3 µM) | 12.5 µg/mL (≈ 29.2 µM) | 50 µg/mL (≈ 117 µM) | 12.5 µg/mL (≈ 29.2 µM) | 12.5 µg/mL (≈ 29.2 µM) | 25 µg/mL (≈ 58.4 µM) | 12.5 µg/mL (≈ 29.2 µM) | > 100 µg/mL | > 100 µg/mL | 4.41 | 18.1%
COc1ccc(-n2cc(C3C4=C(CC(C)(C)CC4=O)Oc4ccc5ccccc5c43)nn2)cc1 (configuration not stated) | 6.25 µg/mL (≈ 13.8 µM) | 6.25 µg/mL (≈ 13.8 µM) | 6.25 µg/mL (≈ 13.8 µM) | 3.12 µg/mL (≈ 6.91 µM) | 12.5 µg/mL (≈ 27.7 µM) | 6.25 µg/mL (≈ 13.8 µM) | 6.25 µg/mL (≈ 13.8 µM) | 3.12 µg/mL (≈ 6.91 µM) | 6.25 µg/mL (≈ 13.8 µM) | 4.53 | 21.2%
O=C(O)c1cn(C2CC2)c2cc(N3CCNCC3)c(F)cc2c1=O [CIPROFLOXACIN] |  | ≤ 6.25 µg/mL | ≤ 6.25 µg/mL | ≤ 6.25 µg/mL | ≤ 6.25 µg/mL | ≤ 6.25 µg/mL | ≤ 6.25 µg/mL |  |  |  | 
CC[C@@H](CO)NCCN[C@@H](CC)CO [ETHAMBUTOL] | 7.64 µg/mL (≈ 37.4 µM) |  |  |  |  |  |  |  |  |  | 
OC(Cn1cncn1)(Cn1cncn1)c1ccc(F)cc1F [FLUCONAZOLE] |  |  |  |  |  |  |  | ≤ 3.12 µg/mL | ≤ 3.12 µg/mL |  | 
NNC(=O)c1ccncc1 [ISONIAZID] | 0.72 µg/mL (≈ 5.25 µM) |  |  |  |  |  |  |  |  |  | 
NC(=O)c1cnccn1 [PYRAZINAMIDE] | 50.8 µg/mL (≈ 412 µM) |  |  |  |  |  |  |  |  |  | 
CO[C@H]1/C=C/O[C@@]2(C)Oc3c(C)c(O)c4c(O)c(c(/C=N/N5CCN(C)CC5)c(O)c4c3C2=O)NC(=O)/C(C)=C\C=C\[C@H](C)[C@H](O)[C@@H](C)[C@@H](O)[C@@H](C)[C@H](OC(C)=O)[C@@H]1C [RIFAMPIN] | 0.24 µg/mL (≈ 0.292 µM) |  |  |  |  |  |  |  |  |  | 
